The text below walks through data of ChEMBL document CHEMBL4513216, “Probing the Open Global Health Chemical Diversity Library for Multistage-Active Starting Points for Next-Generation Antimalarials” (ACS Infect Dis, 2020).

A short description of the series: Toxicity liver stage against HepG2, at 10uM. Also on record: test concentration 10 uM, cell line HepG2-A16-CD81EGFP. The settings on record: human, HepG2-A16-CD81EGFP cells; read-out: INHIBITION
In kind it is cell-based. The method, boiled down:
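Uninfected HepG2-A16-CD81EGFP cells, 3 × 10^3 per well, 1536-well, plated on prespotted compound at 10 μM final, parasite-free screening media added to match infected plates; puromycin 10 μM positive, DMSO 0.5% negative; run in parallel with 48 h PbLuc assay at 37 °C, 5% CO2; viability by CellTiter-Glo luminescence, normalized to controls.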

Regarding `Cc1ccc(C(=O)NS(=O)(=O)Cc2ccccc2)cc1S(C)(=O)=O`, the cytotoxicity at 10 µM was 3.09%. As for `Cc1csc(CNC(=O)NCC(O)c2ccc(F)cc2F)n1` (stereo not drawn), the cytotoxicity at 10 µM is -10.8%.

On to `O=C(CN1CCc2ccccc2C1)NCc1ccco1`, for which the cytotoxicity at 10 µM was 6.32%.

With `O=C(c1csc(I)c1)N1CCc2c(ncn2C2CC2)C1`, the cytotoxicity at 10 µM turned out to be 7.21%. With `CSCCC(C)(O)CNC(=O)c1ccsc1` (stereo not drawn), the cytotoxicity at 10 µM was -4.57%. Then `N#Cc1ccccc1CN1CCC(CN2CCOCC2)C1` (stereo not drawn), with -4.5%; and `O=C1N(CC2CC2)CCC12CCCN(c1ncc(F)cn1)C2` (stereo not drawn), with 4.79%; and `Cn1ccc(C(=O)N2CCC(Cc3cccc4cccnc34)C2)n1` (stereo not drawn), with 2.16%. Turning to `COC(=O)CN1CCN(c2nc3c(s2)c(C)nn3C)C(C)C1=O` (stereo not drawn), the cytotoxicity at 10 µM is 3.27%. Then `CCC(=O)N(CC)CCc1nccs1`, with 9.66%; and `COc1cccc(CN(C)C(=O)CCC(=O)c2ccc(Cl)cc2)c1OC`, with -1.1%. As for `CC(C)c1nccn1CCCNC(=O)c1ccc(-c2cccnc2)nc1`, the cytotoxicity at 10 µM was -11.8%. As for `CC(=O)c1ccc(OCC(=O)c2cccn2C)cc1`, the cytotoxicity at 10 µM amounted to 27.6%. With `NC(=O)Cn1ccnc1C1CCCN(Cc2cccc(Cl)c2F)C1` (stereo not drawn), the cytotoxicity at 10 µM came to 7.81%. On to `CCN1CC(C(=O)NCCCc2nc(C)c(C)s2)CC1=O` (stereo not drawn), for which the cytotoxicity at 10 µM is -7.03%. As for `CCCC(O)CN1CCC(=O)N(CCOC)Cc2cc3c(cc21)OCO3` (stereo not drawn), the cytotoxicity at 10 µM is 6.91%.

As for `O=C1CCC(=O)N1Cc1ccc(C(=O)N2CCCC2c2cccs2)cc1` (stereo not drawn), the cytotoxicity at 10 µM came to 2.8%. Consider `Cn1cc(CN2CCCN(C(=O)c3cc[nH]n3)CC2)cn1`, for which the cytotoxicity at 10 µM was -8.72%. As to `CC(Cn1cccn1)NC(=O)CCc1ccc(S(N)(=O)=O)cc1` (stereo not drawn), the cytotoxicity at 10 µM is -2.02%. Take `Cn1cc(CN2CCCC3(CCCN3S(C)(=O)=O)C2)cn1` (stereo not drawn): the cytotoxicity at 10 µM amounted to 2.08%.

As to `CNC(=O)C1Cn2ccnc2C2(CCN(C(=O)NC3CCCC3)CC2)O1` (stereo not drawn), the cytotoxicity at 10 µM was -104%. As for `Cc1nc[nH]c1CN1CCC2(CC1)CC(Nc1ncccn1)CO2` (stereo not drawn), the cytotoxicity at 10 µM was determined as 12.2%. For `COCCCn1c(CN2CCCC(O)C2)cnc1S(=O)(=O)C1CCCC1` (stereo not drawn), the cytotoxicity at 10 µM was -13.5%. Take `CC(C)CN(Cc1ccccn1)Cc1ccccc1OCC(=O)O`: the cytotoxicity at 10 µM was -12.7%. With `CN(C)CC(=O)N1CCC2(CC1)COC(COc1ccccn1)C2` (stereo not drawn), the cytotoxicity at 10 µM was -3.14%. On to `Cc1n[nH]c(C)c1CCC(=O)NCC1CCCN(C2CCCC2)C1` (stereo not drawn), for which the cytotoxicity at 10 µM is -6.32%. Take `COc1ccc(Br)c(C(=O)NCC2CCN(S(=O)(=O)C3CC3)CC2)c1`: the cytotoxicity at 10 µM was -24.3%. Regarding `Nc1ccc(C(=O)N2CCCC(c3nccn3Cc3cscn3)C2)cn1` (stereo not drawn), the cytotoxicity at 10 µM was -4.92%. The figure for `O=C(N1CCC(Oc2ccncc2)C1)C1(c2ccc(F)cc2)CC1` (stereo not drawn) is -8.55%; for `CN(C)c1ccccc1CN1CCCCC1CNS(C)(=O)=O` (stereo not drawn) it is 0.212%. For `O=C(O)c1ccc(N2CCC(Oc3cccc(F)c3)CC2)nc1`, the cytotoxicity at 10 µM was -60.7%. Consider `O=S1(=O)NCC2(CCN(Cc3ccncc3)CC2)Oc2ncccc21`, for which the cytotoxicity at 10 µM stood at 5.97%.

Take `COCc1cnc2n1CCN(S(=O)(=O)c1c(C)nn(C)c1C)C2C` (stereo not drawn): the cytotoxicity at 10 µM was 15.4%. Turning to `CCNC(=O)N1CCC(=Cc2ccccc2)CC1`, the cytotoxicity at 10 µM worked out at 3.87%. In the case of `CCO[C@@H]1CO[C@@]2(CCCN(C(=O)COc3ccccc3OC)C2)C1`, the cytotoxicity at 10 µM worked out at 3.51%. For `O=C(NCC(=O)N1CCc2ccccc2C1)c1cnccn1`, the cytotoxicity at 10 µM is -4.81%. Regarding `CN(C)C(=O)CN1CCC2(CCCN(Cc3ccsc3)C2)C1=O` (stereo not drawn), the cytotoxicity at 10 µM is -106%. Then `Cc1cc(-c2cnc(C)nc2CN(C)C(=O)c2cc(C3CC3)on2)on1`, with -20%; and `Cc1ccc(S(=O)(=O)N2CCc3ccc(F)cc32)cc1C(=O)O`, with -19.4%. Regarding `O=S(=O)(c1ccccc1Cl)N1CCC2(CC1)OCCS2`, the cytotoxicity at 10 µM was -4.84%. Turning to `CSC(CNS(N)(=O)=O)c1cccc(Cl)c1` (stereo not drawn), the cytotoxicity at 10 µM was -14.3%.

Regarding `CCN1C(=O)CCC12CCCN(Cc1nccs1)CC2` (stereo not drawn), the cytotoxicity at 10 µM is -0.413%. With `Cc1csc(CCNC(=O)c2ccc(N(C)C)c(F)c2)n1`, the cytotoxicity at 10 µM worked out at 7.15%. For `CN(C)c1cc(CNC(=O)C2COc3ccccc3O2)ccn1` (stereo not drawn), the cytotoxicity at 10 µM is 2.5%. Take `O=C(Nc1ccc(CCN2CCC(O)CC2)cc1)Nc1cccnc1`: the cytotoxicity at 10 µM is -7.15%. Turning to `CCc1c(NCc2ccncc2)cnn1CC(C)C`, the cytotoxicity at 10 µM is 7.81%. With `O=C(NCCCN1CCc2ccccc2C1)c1ccccc1Br`, the cytotoxicity at 10 µM was -10.2%. As to `O=C1c2ncccc2C(CCO)N1Cc1ccccc1` (stereo not drawn), the cytotoxicity at 10 µM is -4.26%.

On to `O=S1(=O)NCC2(CCN(Cc3ccc(Cl)s3)C2)Oc2ncccc21` (stereo not drawn), for which the cytotoxicity at 10 µM stood at 4.65%. As for `CCC(=O)N(CCC(=O)O)Cc1ccc(F)c(F)c1`, the cytotoxicity at 10 µM is -1.99%. Consider `CC(=O)N(Cc1noc(C)n1)C1CCN(Cc2ccccn2)C1` (stereo not drawn), for which the cytotoxicity at 10 µM was -5.82%.

Regarding `CCOCCN1CCN(C(C)c2nc(C3CC3)no2)CC1` (stereo not drawn), the cytotoxicity at 10 µM is -4.51%. In the case of `CC(C)NC(=O)N1Cc2nccn2CC(COc2cccnc2)C1` (stereo not drawn), the cytotoxicity at 10 µM was 7.77%.

In the case of `Cc1csc(N2CCN(Cc3nnsc3Cl)CC2C)n1` (stereo not drawn), the cytotoxicity at 10 µM was -59.9%. On to `CCCS(=O)(=O)N1CC[C@H]2O[C@@H](c3nc(C)no3)CC[C@H]21`, for which the cytotoxicity at 10 µM is -2.48%. In the case of `O=C(NCCc1nccs1)C(c1ccccc1)n1cnnn1` (stereo not drawn), the cytotoxicity at 10 µM was determined as 5.28%.

Take `N#Cc1cccnc1NCCNC(=O)NCCSC(F)(F)F`: the cytotoxicity at 10 µM was determined as 1.2%. In the case of `O=C(Nc1cn[nH]c1)NC1CCN(c2ccccc2OC(F)F)C1` (stereo not drawn), the cytotoxicity at 10 µM turned out to be 26.1%. The figure for `CC(=O)NCc1cc2n(n1)CCN(Cc1ccccc1OC(F)(F)F)C2` is -2.84%; for `CC(NC1(CNC(=O)CC2CCCC2)CCOCC1)c1ccccc1` (stereo not drawn) it is -1.67%; for `COc1ccc(Oc2ncccc2NC(=O)N2CCOCC2)cc1` it is 9.11%. Consider `Cc1noc(C)c1C(=O)N1CCC(Nc2cccnn2)CC1`, for which the cytotoxicity at 10 µM was -4.48%. `CC(C)N(C)Cc1noc2c1CN(C(=O)c1ccsc1)CC2`: the cytotoxicity at 10 µM is 4.89%. In the case of `COc1cccc(CC(=O)N2CCN(c3cccc(C)c3)C(C)C2)c1` (stereo not drawn), the cytotoxicity at 10 µM was determined as 8.63%. The figure for `NC(=O)CSc1ccccc1NC(=O)C1CCCC1` is -135%; for `O=C(COC1CCCC1)Nc1ncn(CC(=O)N2CCCCCC2)n1` it is -8.16%; for `COCCN1CCN(C(=O)NC2CC2)Cc2ccc(C)nc21` it is 3.51%. Consider `CCC(=O)Nc1cccc(OCC(=O)N(C)Cc2ccon2)c1`, for which the cytotoxicity at 10 µM came out at 5.37%. With `CC(C)c1ccc(CS(=O)(=O)Cc2nc(N)nc(N(C)C)n2)cc1`, the cytotoxicity at 10 µM is 7.34%.

Consider `Cc1n[nH]c(C)c1CN(C)C(C(=O)O)c1c(F)cccc1OC(C)C` (stereo not drawn), for which the cytotoxicity at 10 µM was -56.1%. The figure for `COCC1c2c(cnn2C)CCN1Cc1ccsc1` (stereo not drawn) is -13.3%; for `CCN(Cc1cnn(CC)c1)C(=O)Cn1c(=O)c(C)nc2ccccc21` it is 0.791%; for `CC(Cn1ccnc1)NS(=O)(=O)c1ccc(C#N)c(Cl)c1` (stereo not drawn) it is -9.97%. Regarding `Nc1nccnc1C(=O)NC1CCN(Cc2ccccc2)C1` (stereo not drawn), the cytotoxicity at 10 µM was 11.9%.

Turning to `CC(O)c1cccc(OCc2ccon2)c1` (stereo not drawn), the cytotoxicity at 10 µM is -5.28%. As for `Cc1cc(C)cc(CCC(=O)N2CCN(c3cc(C)nc(N)n3)CC2)c1`, the cytotoxicity at 10 µM was -38.7%. In the case of `CN(Cc1ccco1)C(=O)Nc1cccnc1N1CCCC1`, the cytotoxicity at 10 µM is -5.3%.

With `CCOCCCNC(=O)c1nn(CC)cc1Br`, the cytotoxicity at 10 µM is 1.77%.

For the compound `CCC(=O)N1CCN(C(=O)c2ccc(COC)o2)[C@H]2CS(=O)(=O)C[C@H]21`, the cytotoxicity at 10 µM is -10.9%.

For `CC(O)c1cn(Cc2ccc(F)cc2)nn1` (stereo not drawn), the cytotoxicity at 10 µM came out at 4.78%. The figure for `COc1cc(CN2CCCC2)ccc1Oc1ncccc1C(F)(F)F` is 0.96%.

On to `CCOc1ncccc1C(=O)N1CCCC(c2nccn2CCOC)C1` (stereo not drawn), for which the cytotoxicity at 10 µM is -9.12%.

As for `CC(=O)c1ccc(CN2C[C@@H](CN3CCC(O)CC3)[C@@H](CO)C2)cc1`, the cytotoxicity at 10 µM stood at 9.99%. On to `CN1CCN(CCCNC(=O)CCc2nc3cc(Br)cnc3[nH]2)CC1`, for which the cytotoxicity at 10 µM was -124%. In the case of `Cc1noc(C)c1CN1C(=O)[C@@H]2CC[C@H]1CN(Cc1ncc[nH]1)C2`, the cytotoxicity at 10 µM is 5.85%. `CC(C)NC(=O)[C@@H]1C[C@H](N)CN1C(=O)c1cc2ccccc2[nH]c1=O`: the cytotoxicity at 10 µM amounted to 10.3%. In the case of `Cc1cc(CN(C)C(=O)CC(C)C)no1`, the cytotoxicity at 10 µM is -3.57%. `Cc1nc([C@@H]2C[C@@H]3CCN(C(=O)c4ccsc4)C[C@H]3O2)no1`: the cytotoxicity at 10 µM is -8.44%. On to `O=C(COc1ccccc1Cl)N1CCCC(n2ccnc2)C1` (stereo not drawn), for which the cytotoxicity at 10 µM is -21.9%. With `Cc1ccc([C@H]2CN(C(C)C)C[C@@H]2NS(=O)(=O)N2CCOCC2)o1`, the cytotoxicity at 10 µM is -1.01%. As to `CCn1c(C)cc(C(=O)N2CCCC(n3ccnc3C)C2)c1C` (stereo not drawn), the cytotoxicity at 10 µM is -1.51%.

`Cc1c[nH]c(C2CCCN(Cc3cccc(C(=O)O)c3)C2)n1` (stereo not drawn): the cytotoxicity at 10 µM amounted to 9.59%. Consider `Cc1cc2c(cc1C(=O)N1CC[C@H](CO)[C@@H](O)C1)OCCO2`, for which the cytotoxicity at 10 µM was -10.8%. `NC(=O)C1CCN(C(C(=O)O)c2ccc(Cl)c(C(F)(F)F)c2)CC1` (stereo not drawn): the cytotoxicity at 10 µM was -107%. Turning to `Cc1noc(COCC(=O)Nc2cc(C)c(Br)cn2)n1`, the cytotoxicity at 10 µM is 5.5%. Turning to `O=c1ccc(-n2cccn2)nn1CCNS(=O)(=O)c1ccc(F)c(Cl)c1`, the cytotoxicity at 10 µM came to 1.48%. `Cc1ccc(NC(=O)N2CCOC(C)C2)cc1Cl` (stereo not drawn): the cytotoxicity at 10 µM was -6.78%. In the case of `COCC(=O)N1C[C@H]2CNC[C@@]2(C(=O)NCc2snnc2C)C1`, the cytotoxicity at 10 µM turned out to be 8.27%.
